Test results taken from ChEMBL document CHEMBL1146380, “Synthesis, antimicrobial activity, and QSAR studies of furan-3-carboxamides” (2007).
Converted amounts (≈) assume the structure as drawn. The source made the active and inactive calls. No cut-off for these calls is given here.

Legend:
Staphylococcus aureus = experiment: Antimicrobial activity against Staphylococcus aureus ATCC 25923 by broth microdilution method; assay type: functional
Method in brief: (§1)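 Bacteria grown overnight on Mueller–Hinton agar. Colonies were suspended in saline to McFarland turbidity (about 10^8 cfu/mL), diluted 1:100 in saline, then 1:20 in Mueller–Hinton broth, giving 5 · 10^4 cfu/mL per well. DMSO-dissolved compound was tested in twofold dilutions from 320 to 1.25 at 35 °C for 24 h. MIC was the lowest concentration with no visible turbidity (M7-A4). Bactericidal concentration was read by subculturing clear wells on Mueller–Hinton agar.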

[1] = system: Cryptococcus deneoformans; experiment: Antimicrobial activity against Cryptococcus neoformans var.neoformans serotype D ATCC 28952 by broth microdilution method; assay type: functional
Method in brief: (§2)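 Organism grown on potato dextrose agar, with turbidity-standardized inoculum in RPMI 1640 broth (M27-A2). DMSO-dissolved compound was tested in twofold dilutions from 320 to 1.25 at 35 °C, incubated up to 72 h, in duplicate. MIC was the lowest concentration with no visible growth. Cidal concentration was read by subculturing 20 µL from clear wells on Sabouraud dextrose agar, incubated for the same period.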

Candida albicans = experiment: Antimicrobial activity against Candida albicans ATCC 44373 by broth microdilution method; assay type: functional
Method in brief: (§3)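 Yeasts grown on potato dextrose agar. Inoculum was standardized by McFarland turbidity as for bacteria, into RPMI 1640 broth (M27-A2). DMSO-dissolved compound was tested in twofold dilutions from 320 to 1.25 at 35 °C for 24 h, in duplicate. MIC was the lowest concentration completely inhibiting visible growth. Fungicidal concentration was read by subculturing 20 µL from clear wells on Sabouraud dextrose agar at 35 °C.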

Aspergillus terreus = experiment: Antimicrobial activity against Aspergillus terreus isolate by broth microdilution method; assay type: functional
Aspergillus niger = experiment: Antimicrobial activity against Aspergillus niger isolate by broth microdilution method; assay type: functional
Fusarium solani = experiment: Antimicrobial activity against Fusarium solani isolate by broth microdilution method; assay type: functional
Rhizopus arrhizus = experiment: Antimicrobial activity against Rhizopus oryzae isolate by broth microdilution method; assay type: functional
Saccharomyces cerevisiae = experiment: Antimicrobial activity against Saccharomyces cerevisiae ATCC 2601 by broth microdilution method; assay type: functional; method in brief: as §2
Aspergillus flavus = experiment: Antimicrobial activity against Aspergillus flavus isolate by broth microdilution method; assay type: functional
Nakaseomyces glabratus = experiment: Antimicrobial activity against Candida glabrata […] by broth microdilution method; assay type: functional; method in brief: as §3
Sporothrix schenckii = experiment: Antimicrobial activity against Sporothrix schenckii ATCC 1146 by broth microdilution method; assay type: functional
[2] = (§4) Antimicrobial activity against Salmonella setubal ATCC 19196 by broth microdilution method; assay type: functional, Salmonella enterica subsp. enterica serovar Setubal; settings: Salmonella enterica; method in brief: as §1
[3] = system: Salmonella enterica subsp. enterica serovar Setubal; experiment: as §4; assay type: functional; method in brief: as §1
Scedosporium boydii = experiment: Antimicrobial activity against Pseudallescheria boydii isolate by broth microdilution method; assay type: functional
Pseudomonas aeruginosa = experiment: Antimicrobial activity against Pseudomonas aeruginosa ATCC 27853 by broth microdilution method; assay type: functional; method in brief: as §1
Escherichia coli = experiment: Antimicrobial activity against Escherichia coli ATCC 25922 by broth microdilution method; assay type: functional; method in brief: as §1
Klebsiella pneumoniae = experiment: Antimicrobial activity against Klebsiella pneumoniae ATCC 1003 by broth microdilution method; assay type: functional; settings: for MBC: read-out: MFC; method in brief: as §1
Prototheca zopfii = experiment: Antimicrobial activity against Prototheca zopfii by broth microdilution method; assay type: functional; method in brief: as §2
Candida dubliniensis = experiment: Antimicrobial activity against Candida dubliniensis CBS 7987 by broth microdilution method; assay type: functional; method in brief: as §3
Aspergillus fumigatus = experiment: Antimicrobial activity against Aspergillus fumigatus isolate by broth microdilution method; assay type: functional

Structure (SMILES) | Activity (Staphylococcus aureus) | MIC (Staphylococcus aureus) [µg/mL] | MFC [1] [µg/mL] | MIC [1] [µg/mL] | Activity (Candida albicans) | Activity (Aspergillus terreus) | MIC (Aspergillus niger) [µg/mL] | Activity (Fusarium solani) | MIC (Fusarium solani) [µg/mL] | MIC (Rhizopus arrhizus) [µg/mL] | MFC (Saccharomyces cerevisiae) [µg/mL] | MIC (Saccharomyces cerevisiae) [µg/mL] | Activity (Aspergillus flavus) | Activity (Nakaseomyces glabratus) | MIC (Sporothrix schenckii) [µg/mL] | MIC [2] [µg/mL] | Activity [3] | MFC (Scedosporium boydii) [µg/mL] | Activity (Escherichia coli) | MIC (Klebsiella pneumoniae) [µg/mL] | also measured
O=C(NCc1cccnc1)c1ccoc1 | inactive | 320 (≈ 1580 µM) | 320 (≈ 1580 µM) | 160 (≈ 791 µM) | inactive | inactive | 320 (≈ 1580 µM) | inactive | 320 (≈ 1580 µM) | 320 (≈ 1580 µM) | 320 (≈ 1580 µM) | 320 (≈ 1580 µM) | inactive | inactive | 320 (≈ 1580 µM) | 320 (≈ 1580 µM) | inactive | 160 (≈ 791 µM) | inactive | 320 (≈ 1580 µM) | MIC (Aspergillus terreus): 320 µg/mL (≈ 1580 µM); MFC (Aspergillus niger): 320 µg/mL (≈ 1580 µM); MFC (Rhizopus arrhizus): 320 µg/mL (≈ 1580 µM); MFC (Sporothrix schenckii): 320 µg/mL (≈ 1580 µM); MIC (Scedosporium boydii): 160 µg/mL (≈ 791 µM); Activity (Pseudomonas aeruginosa): inactive; MIC (Pseudomonas aeruginosa): 320 µg/mL (≈ 1580 µM); MIC (Escherichia coli): 320 µg/mL (≈ 1580 µM); Activity (Klebsiella pneumoniae): inactive; MFC (Prototheca zopfii): 160 µg/mL (≈ 791 µM); MIC (Prototheca zopfii): 160 µg/mL (≈ 791 µM); Activity (Candida dubliniensis): inactive; MIC (Candida dubliniensis): 320 µg/mL (≈ 1580 µM); MFC (Aspergillus fumigatus): 320 µg/mL (≈ 1580 µM); MIC (Aspergillus fumigatus): 320 µg/mL (≈ 1580 µM)
O=C(Nc1nc[nH]n1)c1ccoc1 | – | 160 (≈ 898 µM) | 80 (≈ 449 µM) | 20 (≈ 112 µM) | – | inactive | 320 (≈ 1800 µM) | inactive | 320 (≈ 1800 µM) | 320 (≈ 1800 µM) | 320 (≈ 1800 µM) | 160 (≈ 898 µM) | inactive | – | 160 (≈ 898 µM) | 320 (≈ 1800 µM) | inactive | 320 (≈ 1800 µM) | inactive | 320 (≈ 1800 µM) | MBC (Staphylococcus aureus; read-out: MFC): 160 µg/mL (≈ 898 µM); MFC (Candida albicans): 80 µg/mL (≈ 449 µM); MIC (Candida albicans): 80 µg/mL (≈ 449 µM); Activity (Rhizopus arrhizus): inactive; MFC (Nakaseomyces glabratus): 80 µg/mL (≈ 449 µM); MIC (Nakaseomyces glabratus): 80 µg/mL (≈ 449 µM); MFC (Sporothrix schenckii): 320 µg/mL (≈ 1800 µM); MIC (Scedosporium boydii): 320 µg/mL (≈ 1800 µM); MBC (Pseudomonas aeruginosa): 320 µg/mL (≈ 1800 µM); MIC (Pseudomonas aeruginosa): 160 µg/mL (≈ 898 µM); MIC (Escherichia coli): 320 µg/mL (≈ 1800 µM); MBC (Klebsiella pneumoniae): 320 µg/mL (≈ 1800 µM); MFC (Prototheca zopfii): 160 µg/mL (≈ 898 µM); MIC (Prototheca zopfii): 160 µg/mL (≈ 898 µM); MFC (Candida dubliniensis): 80 µg/mL (≈ 449 µM); MIC (Candida dubliniensis): 40 µg/mL (≈ 225 µM); Activity (Aspergillus fumigatus): inactive; MIC (Aspergillus fumigatus): 320 µg/mL (≈ 1800 µM)
Cc1ccc(S(=O)(=O)NNC(=O)c2ccoc2)cc1 | inactive | 320 (≈ 1140 µM) | 320 (≈ 1140 µM) | 320 (≈ 1140 µM) | inactive | inactive | – | inactive | 320 (≈ 1140 µM) | 320 (≈ 1140 µM) | 320 (≈ 1140 µM) | 160 (≈ 571 µM) | inactive | inactive | 160 (≈ 571 µM) | 320 (≈ 1140 µM) | inactive | 160 (≈ 571 µM) | inactive | 320 (≈ 1140 µM) | MIC (Aspergillus terreus): 320 µg/mL (≈ 1140 µM); Activity (Aspergillus niger): inactive; Activity (Rhizopus arrhizus): inactive; MIC (Aspergillus flavus): 320 µg/mL (≈ 1140 µM); Activity (Sporothrix schenckii): inactive; MIC (Scedosporium boydii): 160 µg/mL (≈ 571 µM); MBC (Pseudomonas aeruginosa): 320 µg/mL (≈ 1140 µM); MIC (Pseudomonas aeruginosa): 160 µg/mL (≈ 571 µM); MIC (Escherichia coli): 320 µg/mL (≈ 1140 µM); Activity (Klebsiella pneumoniae): inactive; Activity (Prototheca zopfii): inactive; MIC (Prototheca zopfii): 320 µg/mL (≈ 1140 µM); Activity (Candida dubliniensis): inactive; MFC (Aspergillus fumigatus): 320 µg/mL (≈ 1140 µM); MIC (Aspergillus fumigatus): 320 µg/mL (≈ 1140 µM)
NS(=O)(=O)c1ccc(NC(=O)c2ccoc2)cc1 | inactive | – | – | – | inactive | inactive | 320 (≈ 1200 µM) | inactive | – | – | – | – | – | inactive | – | 160 (≈ 601 µM) | inactive | – | inactive | 20 (≈ 75.1 µM) | Activity [1]: inactive; MFC (Aspergillus niger): 320 µg/mL (≈ 1200 µM); Activity (Rhizopus arrhizus): inactive; Activity (Saccharomyces cerevisiae): inactive; MFC (Aspergillus flavus): 320 µg/mL (≈ 1200 µM); MIC (Aspergillus flavus): 320 µg/mL (≈ 1200 µM); Activity (Sporothrix schenckii): inactive; Activity (Scedosporium boydii): inactive; Activity (Pseudomonas aeruginosa): inactive; MBC (Klebsiella pneumoniae): 320 µg/mL (≈ 1200 µM); Activity (Prototheca zopfii): inactive; Activity (Candida dubliniensis): inactive; Activity (Aspergillus fumigatus): inactive
